Laboratory results as given in ChEMBL document CHEMBL5303300, “EUbOPEN Chemogenomics Library - Multiplex” (2023).
Several values for one entry are separate records, joined by “and”; a condition that tells them apart may be missing. Equal entries are not always repeated.

Test system: Fibroblast
Experiment: Multiplex assay against human fibroblast
Format: toxicity, cell-based
Details: number of replicates 2
Method in brief: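 At seeding, live cells were stained with Hoechst33342, BioTracker Green Microtubule Cytoskeleton Dye, MitoTracker Red and Annexin V Alexa Fluor 680. After compound addition they were imaged on a CQ1 microscope at 37°C and 5% CO2, and CellPathfinder machine-learning gating sorted them into Hoechst high-intensity objects or normal cells, with normal cells further split into healthy, pyknosed or fragmented nuclei and pyknosed cells into mitotic or apoptotic. Tubulin, mitochondrial-mass and membrane-permeability phenotypes are given as per cents of cells with healthy nuclei.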

[1] = 12 h, 1 µM, compound concentration 1 uM
[2] = 12 h, 10 µM, compound concentration 10 uM
[3] = 24 h, 1 µM, compound concentration 1 uM
[4] = 24 h, 10 µM, compound concentration 10 uM
[5] = 48 h, 1 µM, compound concentration 1 uM
[6] = 48 h, 10 µM, compound concentration 10 uM

Structure (SMILES): C=CC(=O)Nc1ccc2[nH]c(=O)n(C3CCN(Cc4ccc(-c5ccc6c(c5)NC(=O)CO6)cc4)CC3)c2c1 [RL2578]
- Population Apoptotic (%) [1]: 34% and 40%
- Population Fragmented Nuclei (%) [1]: 12% and 8%
- Population Healthy Nuclei (%) [1]: 72% and 66%
- Population Hoechst High Intensity Objects (%) [1]: 0%
- Population Membrane Permeable-Phenotype (%) [1]: 4%
- Population Mitochondria Different-Phenotype (%) [1]: 3%
- Population Mitotic Cells (%) [1]: 65% and 60%
- Population Normal (%) [1]: 100%
- Population Pyknosed Nuclei (%) [1]: 15% and 25%
- Population Tubulin-Different-Phenotype (%) [1]: 13% and 15%
- Total Cell Count [1]: 173 and 180
- Population Apoptotic (%) [2]: 46% and 29%
- Population Fragmented Nuclei (%) [2]: 26% and 23%
- Population Healthy Nuclei (%) [2]: 65% and 67%
- Population Hoechst High Intensity Objects (%) [2]: 0%
- Population Membrane Permeable-Phenotype (%) [2]: 5% and 4%
- Population Mitochondria Different-Phenotype (%) [2]: 0% and 4%
- Population Mitotic Cells (%) [2]: 53% and 70%
- Population Normal (%) [2]: 99% and 100%
- Population Pyknosed Nuclei (%) [2]: 8%
- Population Tubulin-Different-Phenotype (%) [2]: 45% and 35%
- Total Cell Count [2]: 324 and 315
- Population Apoptotic (%) [3]: 48% and 55%
- Population Fragmented Nuclei (%) [3]: 6% and 14%
- Population Healthy Nuclei (%) [3]: 73% and 65%
- Population Hoechst High Intensity Objects (%) [3]: 0%
- Population Membrane Permeable-Phenotype (%) [3]: 3%
- Population Mitochondria Different-Phenotype (%) [3]: 4% and 0%
- Population Mitotic Cells (%) [3]: 51% and 44%
- Population Normal (%) [3]: 100%
- Population Pyknosed Nuclei (%) [3]: 19% and 20%
- Population Tubulin-Different-Phenotype (%) [3]: 18% and 19%
- Total Cell Count [3]: 169 and 214
- Population Apoptotic (%) [4]: 63% and 50%
- Population Fragmented Nuclei (%) [4]: 29% and 26%
- Population Healthy Nuclei (%) [4]: 65% and 69%
- Population Hoechst High Intensity Objects (%) [4]: 0%
- Population Membrane Permeable-Phenotype (%) [4]: 2%
- Population Mitochondria Different-Phenotype (%) [4]: 5% and 4%
- Population Mitotic Cells (%) [4]: 36% and 50%
- Population Normal (%) [4]: 99%
- Population Pyknosed Nuclei (%) [4]: 5% and 3%
- Population Tubulin-Different-Phenotype (%) [4]: 36% and 24%
- Total Cell Count [4]: 377 and 407
- Population Apoptotic (%) [5]: 86% and 67%
- Population Fragmented Nuclei (%) [5]: 14% and 17%
- Population Healthy Nuclei (%) [5]: 71% and 65%
- Population Hoechst High Intensity Objects (%) [5]: 0%
- Population Membrane Permeable-Phenotype (%) [5]: 5% and 6%
- Population Mitochondria Different-Phenotype (%) [5]: 0%
- Population Mitotic Cells (%) [5]: 13% and 32%
- Population Normal (%) [5]: 100% and 99%
- Population Pyknosed Nuclei (%) [5]: 14% and 17%
- Population Tubulin-Different-Phenotype (%) [5]: 14% and 8%
- Total Cell Count [5]: 160 and 217
- Population Apoptotic (%) [6]: 78% and 76%
- Population Fragmented Nuclei (%) [6]: 29%
- Population Healthy Nuclei (%) [6]: 66% and 67%
- Population Hoechst High Intensity Objects (%) [6]: 0%
- Population Membrane Permeable-Phenotype (%) [6]: 0% and 2%
- Population Mitochondria Different-Phenotype (%) [6]: 2% and 1%
- Population Mitotic Cells (%) [6]: 21% and 23%
- Population Normal (%) [6]: 100% and 99%
- Population Pyknosed Nuclei (%) [6]: 4% and 2%
- Population Tubulin-Different-Phenotype (%) [6]: 18% and 13%
- Total Cell Count [6]: 424 and 452

Structure (SMILES): C[C@@H]1CC[C@@]2(OC1)O[C@H]1[C@@H](O)[C@H]3[C@@H]4CC[C@H]5C[C@@H](O[C@@H]6O[C@H](CO)[C@H](O[C@@H]7O[C@H](CO)C(O)[C@H](O[C@@H]8OC[C@@H](O)[C@H](O)[C@H]8O)[C@H]7O[C@@H]7O[C@H](CO)[C@H](O)[C@H](O[C@@H]8O[C@H](CO)[C@@H](O)[C@H](O)[C@H]8O)[C@H]7O)[C@H](O)[C@H]6O)[C@H](O)C[C@]5(C)[C@H]4CC[C@]3(C)[C@H]1[C@@H]2C (some centres not stated) [DIGITONIN]
- Population Apoptotic (%) [2]: 44% and 47% and 48% and 42%
- Population Fragmented Nuclei (%) [2]: 9% and 12% and 13% and 8%
- Population Healthy Nuclei (%) [2]: 76% and 61% and 68% and 72%
- Population Hoechst High Intensity Objects (%) [2]: 0%
- Population Membrane Permeable-Phenotype (%) [2]: 6% and 4% and 1%
- Population Mitochondria Different-Phenotype (%) [2]: 0% and 1% and 2%
- Population Mitotic Cells (%) [2]: 56% and 52% and 51% and 57%
- Population Normal (%) [2]: 100%
- Population Pyknosed Nuclei (%) [2]: 13% and 26% and 18% and 19%
- Population Tubulin-Different-Phenotype (%) [2]: 10% and 4% and 8% and 6%
- Total Cell Count [2]: 181 and 157 and 188 and 182
- Population Apoptotic (%) [4]: 55% and 53% and 47% and 66%
- Population Fragmented Nuclei (%) [4]: 11% and 12%
- Population Healthy Nuclei (%) [4]: 77% and 55% and 71% and 69%
- Population Hoechst High Intensity Objects (%) [4]: 0% and 1%
- Population Membrane Permeable-Phenotype (%) [4]: 6% and 2%
- Population Mitochondria Different-Phenotype (%) [4]: 0% and 1% and 3%
- Population Mitotic Cells (%) [4]: 45% and 46% and 52% and 33%
- Population Normal (%) [4]: 100% and 98%
- Population Pyknosed Nuclei (%) [4]: 11% and 32% and 17%
- Population Tubulin-Different-Phenotype (%) [4]: 11% and 3% and 7% and 12%
- Total Cell Count [4]: 171 and 168 and 198 and 188
- Population Apoptotic (%) [6]: 90% and 64% and 75% and 60%
- Population Fragmented Nuclei (%) [6]: 12% and 14% and 15%
- Population Healthy Nuclei (%) [6]: 81% and 64% and 68%
- Population Hoechst High Intensity Objects (%) [6]: 0%
- Population Membrane Permeable-Phenotype (%) [6]: 5% and 1% and 7%
- Population Mitochondria Different-Phenotype (%) [6]: 0% and 1%
- Population Normal (%) [6]: 100% and 99%
- Population Tubulin-Different-Phenotype (%) [6]: 6% and 5%
- Total Cell Count [6]: 169 and 162 and 205 and 188
